Measurements from ChEMBL document CHEMBL1142491, “Linking bisphosphonates to the free amino groups in fluoroquinolones: preparation of osteotropic prodrugs for the prevention of osteomyelitis” (J Med Chem, 2008).
≈ marks a conversion by molar mass, not a printed value. Calls of active or inactive are those of the source. No cut-off for these calls is given here.

Tests used:
Bone = test: Binding affinity to bone assessed as drug level bound to cattle bone meal powder by fluorescence assay; assay type: tissue-based; set-up: concentration or dose not given beside the values; details: Bos taurus; Bone element
Outline: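 Compound dissolved in PBS, added at 1 mg/mL final to bone meal powder slurry (10 mg/mL in PBS), 37 °C for 1 h. Spun 13 000 rpm 2 min. Bound amount taken as input minus amount in supernatant, measured by fluorescence. Limit of detection 0.01%.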

Staphylococcus aureus [1] = test: Antibacterial activity against Staphylococcus aureus ATCC 13709 after 24 hrs by microdilution method; assay type: functional; details: ATCC 13709, 24 h
Outline: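 MIC by broth microdilution per CLSI guidelines (M7 A7) against S. aureus ATCC 13709.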

Staphylococcus aureus [2] = test: Protective effect against Staphylococcus aureus ATCC 13709-induced bone infection in CD rat at 24 mg/kg, iv administered as single dose 1 day before bacterial challenge; assay type: functional, organism-based; set-up: dose 24 mg/kg
Outline: (§1)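 S. aureus ATCC 13709 inoculum from frozen stock. Rats given intratibial 5% sodium morrhuate then about 5 × 10^5 CFU. Single IV bolus in saline, at the stated time relative to infection. Sacrificed 24 h post-infection. Tibiae milled and plated; mean log CFU/g bone ± SD. Detection limit 2 log CFU/g. Dunnett's test vs untreated, P<0.05.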

Serum [3] = test: Stability in 50% human serum assessed as amount of parent drug released from cattle bone meal powder over 24 hrs; assay type: ADME, cell-free
Outline: (§2)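 Washed bone powder carrying bound prodrug resuspended in PBS or 50% (v/v in PBS) human or rat serum, 24 h at 37 °C, then centrifuged. Supernatant extracted with 5 volumes methanol (15 min vortex), spun, dried, redissolved in PBS. Released fluoroquinolone quantified by fluorescence. Limit of detection 0.01%.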

Serum [4] = test: Stability in 50% rat serum assessed as amount of parent drug released from cattle bone meal powder over 24 hrs; assay type: ADME, cell-free; outline: as §2
[5] = Stability in phosphate buffer saline assessed as amount of parent drug released from cattle bone meal powder over 24 hrs; assay type: ADME; outline: as §2
Staphylococcus aureus [6] = test: Protective effect against Staphylococcus aureus ATCC 13709-induced bone infection in CD rat at 42 mg/kg, iv administered as single dose 2 days before bacterial challenge; assay type: functional, organism-based; set-up: dose 42 mg/kg; outline: as §1
Staphylococcus aureus [7] = test: Protective effect against Staphylococcus aureus ATCC 13709-induced bone infection in CD rat at 20.8 mg/kg, iv administered as single dose 1 day before bacterial challenge; assay type: functional, organism-based; set-up: dose 20.8 mg/kg; outline: as §1
Staphylococcus aureus [8] = test: Protective effect against Staphylococcus aureus ATCC 13709-induced bone infection in CD rat at 10 mg/kg, iv administered as single dose 1 hr after bacterial challenge; assay type: functional, organism-based; set-up: dose 10 mg/kg; outline: as §1
Staphylococcus aureus [9] = test: Protective effect against Staphylococcus aureus ATCC 13709-induced bone infection in CD rat at 20 mg/kg, iv administered as single dose 2 days before bacterial challenge; assay type: functional, organism-based; set-up: dose 20 mg/kg; outline: as §1

SMILES	Activity (Bone) [%]	MIC (Staphylococcus aureus [1]) [µg/mL]	Activity (Staphylococcus aureus [2])	Activity (Serum [3]) [%]	Activity (Serum [4]) [%]	Activity [5] [%]	Activity (Staphylococcus aureus [6])	Activity (Staphylococcus aureus [7])	Activity (Staphylococcus aureus [8])	Activity (Staphylococcus aureus [9])
COc1c(N2CCN(C(=O)CC(C)(C)c3cc(P(=O)(O)CP(=O)(O)O)ccc3OP(=O)(O)O)C(C)C2)c(F)cc2c(=O)c(C(=O)O)cn(C3CC3)c12 (configuration not stated)	0.01	> 4	–	–	–	–	–	–	–	–
COc1c(N2C[C@@H]3CCCN(C(=O)CC(P(=O)(O)O)P(=O)(O)O)[C@@H]3C2)c(F)cc2c(=O)c(C(=O)O)cn(C3CC3)c12	99.9	> 4	inactive	0.01	0.01	0.01	–	–	–	–
COc1c(N2CCN(C(=O)OCOC(=O)CCC(P(=O)(O)O)P(=O)(O)O)C(C)C2)c(F)cc2c(=O)c(C(=O)O)cn(C3CC3)c12 (configuration not stated)	86.4	0.5 (≈ 0.736 µM)	–	21.2	25.4	13.4	Active	–	–	–
COc1c(N2CCN(C(=O)OC(C)OC(=O)CCCC(=O)NC(P(=O)(O)O)P(=O)(O)O)C(C)C2)c(F)cc2c(=O)c(C(=O)O)cn(C3CC3)c12 (configuration not stated)	94.3	> 4	–	2.4	1.8	1.5	–	–	–	–
COc1c(N2CCN(CCC(=O)c3ccc(OCCCC(P(=O)(O)O)P(=O)(O)O)cc3)C(C)C2)c(F)cc2c(=O)c(C(=O)O)cn(C3CC3)c12 (configuration not stated)	94.7	0.12 (≈ 0.162 µM)	–	4.3	4.2	2.3	–	Active	–	–
COc1c(N2C[C@@H]3CCCN(C(=O)OC(C)OC(=O)CCCC(=O)NC(P(=O)(O)O)P(=O)(O)O)[C@@H]3C2)c(F)cc2c(=O)c(C(=O)O)cn(C3CC3)c12 (some centres not stated)	93.9	> 4	–	1.8	1.4	1.2	–	–	–	–
COc1c(N2CCN(C(=O)CC(P(=O)(O)O)P(=O)(O)O)C(C)C2)c(F)cc2c(=O)c(C(=O)O)cn(C3CC3)c12 (configuration not stated)	98.2	> 4	–	0.01	0.01	0.01	–	–	–	–
O=C(O)c1cn(C2CC2)c2cc(N3CCNCC3)c(F)cc2c1=O [CIPROFLOXACIN]	0.01	–	–	–	–	–	–	–	–	–
O=C(O)c1cn(C2CC2)c2cc(N3CCN(CC(P(=O)(O)O)P(=O)(O)O)CC3)c(F)cc2c1=O	99.6	> 4	–	0.01	0.01	0.01	–	–	–	–
COc1c(N2C[C@@H]3CCCN(CC(P(=O)(O)O)P(=O)(O)O)[C@@H]3C2)c(F)cc2c(=O)c(C(=O)O)cn(C3CC3)c12	92.2	> 4	–	0.01	0.01	0.01	–	–	–	–
COc1c(N2CCN(Cc3oc(=O)oc3-c3ccc(P(=O)(O)CP(=O)(O)O)cc3)C(C)C2)c(F)cc2c(=O)c(C(=O)O)cn(C3CC3)c12 (configuration not stated)	63.7	< 0.12	–	22.8	30	7.5	–	–	–	–
COc1c(N2CCN(C(=O)OC(C)OC(=O)CCCC(P(=O)(O)O)P(=O)(O)O)C(C)C2)c(F)cc2c(=O)c(C(=O)O)cn(C3CC3)c12 (configuration not stated)	88.4	> 4	–	0.9	0.7	0.7	–	–	–	–
COc1c(N2C[C@@H]3CCCN[C@@H]3C2)c(F)cc2c(=O)c(C(=O)O)cn(C3CC3)c12 [MOXIFLOXACIN]	0.01	0.03 (≈ 0.0747 µM)	–	–	–	–	–	–	Active	–
COc1c(N2CCN(C(=O)CC(C)(C)c3cc(P(=O)(O)CP(=O)(O)O)ccc3OC(C)=O)C(C)C2)c(F)cc2c(=O)c(C(=O)O)cn(C3CC3)c12 (configuration not stated)	36.6	> 4	–	3.7	6.2	5.4	–	–	–	–
COc1c(N2CCNC(C)C2)c(F)cc2c(=O)c(C(=O)O)cn(C3CC3)c12 (configuration not stated) [GATIFLOXACIN]	0.01	0.06 (≈ 0.16 µM)	–	–	–	–	–	–	–	inactive
COc1c(N2CCN(C(=O)CC(C)(C)c3cc(P(=O)(O)CP(=O)(O)O)ccc3OC(=O)C(C)C)C(C)C2)c(F)cc2c(=O)c(C(=O)O)cn(C3CC3)c12 (configuration not stated)	76	> 4	–	3.6	6.1	0.8	–	–	–	–
